# Screens (PubChem BioAssay)
# Shown are actives, neighbours in structure and some others; about 4.5% of the full set was active somewhere.
# PERK inhibitor: inhibitors of human PERK kinase | Q9NZJ5 | CHO PERK-DD fusion, SEAP luminescence translation reporter | inhibition, % at 5.6 µM | 0.17% of 220,000 active | AID 1416;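 active = inhibition above the mean inhibition of all tested compounds plus 3 SD, set separately per screening campaign, cut at about 2.9% in these data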;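 note: PERK kinase domain activated by AP20187 dimerizer at 100 nM; 0% = DMSO with dimerizer and 100% = rapamycin at 8.4 µM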
# APP 5'UTR act: APP 5'UTR luciferase reporter activation. SH-SY5Y APP 5'UTR luciferase reporter, luminescence; zero percent = DMSO vehicle wells. activation, % at 2 µM. 1% of 190,000 active;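 active = activation above a set limit, based on mean plus 3 SD of controls, cut at about 140% in these data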
# AHR act: activators of human aryl hydrocarbon receptor | P35869 | AHR-responsive luciferase reporter cells, luminescence | activation, % at 5 µM | 2.5% of 320,000 active | AID 2796; in the data active = activation above about 47%;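 note: 0% = vehicle wells and 100% = reference agonist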
# NF-kB neuron act: compounds increasing NF-kB expression in human neuronal cells. NF-kB reporter expression; active compounds read high. fold change at 12.5 µM. 1.6% of 190,000 active. AID 1239; in the data active = fold change above about 3.3
# MDM2 E3 inh: inhibitors of human Mdm2 E3 ubiquitin ligase; signal enhancement, % at 5 µM; cell-based MDM2 ubiquitination luciferase reporter, 2 h; 0 = plate control, 100 = twice control, blank-subtracted; 0.11% of 210,000 active; Q00987;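 active = signal enhancement of 30% or more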;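 note: luminescence tracks abundance of the self-degrading MDM2-luciferase fusion protein; higher signal means inhibition of MDM2 E3 ligase activity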
# Target sequence (Q00987 whole entry, looked up, the tested form may be a part): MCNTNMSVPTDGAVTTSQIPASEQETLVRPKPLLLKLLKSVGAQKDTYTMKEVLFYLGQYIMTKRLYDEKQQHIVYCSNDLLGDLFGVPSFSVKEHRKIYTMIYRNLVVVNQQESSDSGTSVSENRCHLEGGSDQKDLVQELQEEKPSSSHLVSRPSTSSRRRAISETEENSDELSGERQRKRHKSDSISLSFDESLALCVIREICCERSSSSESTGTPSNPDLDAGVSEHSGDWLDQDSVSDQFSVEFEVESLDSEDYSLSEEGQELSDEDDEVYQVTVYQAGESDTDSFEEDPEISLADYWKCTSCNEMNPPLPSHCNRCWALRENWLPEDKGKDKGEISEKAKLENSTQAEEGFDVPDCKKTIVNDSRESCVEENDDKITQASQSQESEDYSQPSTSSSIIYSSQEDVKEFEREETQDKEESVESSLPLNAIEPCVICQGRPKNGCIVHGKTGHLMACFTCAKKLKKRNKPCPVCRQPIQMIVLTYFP
#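 test system = mammalian cells stably expressing self-ubiquitinating, self-degrading MDM2 E3–luciferase fusion | quantity = 2000 cells/well | incubation = cell settling 4 h, compound treatment 2 h, both 37 °C | signal = luminescence with SteadyLite reagent, 15 min at room temperature | evaluation = % enhancement relative to plate controls after blank subtraction | benchmarks = plate controls and plate blanks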
# STAT1 act: activators of IFN-gamma induced STAT1 signaling; NIH 3T3 STAT1-luciferase reporter, luminescence; 100% = IFN-gamma alone, no compound; activation (% of control), % at 5.5 µM; 2.6% of 200,000 active; AID 932;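 active = activation above the screen-wide mean activation plus 3 SD, cut at about 130% in these data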;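 note: raw ratio to IFN-gamma control signal so 100% means no change and 0% no light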
# Numbers without * were called inactive; / = not tested or not shown.
SMILES,PERK inhibitor,APP 5'UTR act,AHR act,NF-kB neuron act,MDM2 E3 inh,STAT1 act
CN(C)C(=O)CSc1nnc2sc3ccccc3n12,0,18,57*,/,/,101
CC(=O)c1c[nH]c(C(=O)NCc2cccc(C(F)(F)F)c2)c1,/,/,3,/,/,/
COc1ccc(-n2ncc3c(NCc4ccccn4)ncnc32)cc1,1,64,3,1.1,-16,112
CC1CCc2c(sc3ncnc(NCc4cccnc4)c23)C1 (stereo unspecified),0,4,34,1.1,-13,106
C[n+]1c(/C=C/c2ccc3c(c2)OCO3)ccc2ccccc21,0,185*,9,0.58,-26,115
c1ccc2oc(SCc3nc4ccccc4s3)nc2c1,0,122,31,3.1,-5,139*
CCOC(=O)c1c(S(=O)(=O)NCC(=O)NCc2cccc(C)c2)c(C)n(C)c1C,/,/,2,/,/,/
CCc1ccc(C(=O)/C=C/c2cnn(C)c2C)s1,-1,174*,-4,11*,-23,129*
O=C(Nc1nc2ccccc2[nH]1)c1ccccc1[N+](=O)[O-],0,17,19,2.2,-15,136*
CC(C)(C)C(=O)/C=c1\s/c(=C\c2ccc(-c3ccc([N+](=O)[O-])cc3)o2)c(=O)n1CC(=O)NC(N)=O,1,19,7,0.6,-22,108
CCOC(=O)C1CCN(S(=O)(=O)c2cc3c(cc2C)NC(=O)CO3)CC1,/,/,0,/,/,/
COc1cc(C2C(C#N)=C(N)Oc3cc(N(C)C)ccc32)cc2c1OCO2 (stereo unspecified),0,-97,4,4.8*,-15,111
Cc1ccc(NC(=O)Nc2cccc(C)n2)cc1,/,/,25,/,/,/
O=C(Nc1ccc2c(c1)OCO2)OCc1ccccc1,1,140*,-5,5.1*,5,135*
CC(=O)Nc1ccc(NC(=O)c2cc(=O)c3ccccc3o2)cc1,/,/,0,/,/,/
Cc1ccccc1C(=O)N/N=C/c1ccccn1,1,31,14,1.7,-22,136*
O=C1/C(=C/c2cccnc2)CC/C1=C\c1cccnc1,0,14,-1,1.1,-3,95
CN(C)C(=C(C#N)C#N)N1CCN(c2ccc(Cl)c(Cl)c2)CC1,0,7,62*,0.57,0,105
CCCCOc1ccc(-c2ncc(Cl)cn2)cc1,1,12,-1,3.7*,-32,122
O=C(NNC(=O)c1ccc2c(=O)n3c(nc2c1)CCC3)c1ccc(F)cc1,/,/,60*,/,/,/
CC1CN(c2oc(-c3cccs3)nc2C#N)CC(C)O1 (stereo unspecified),1,-5,67*,1.1,-12,102
CC(=O)c1sc(-c2ccc(Cl)cc2)nc1C,1,36,3,1.4,1,133*
Cc1ccc(OCC(=O)O/N=C(\N)c2ccccn2)cc1,1,101,2,2.5,-15,144*
CCN1C(=S)N[C@@H](CCc2ccccc2)C(C(=O)OC)=C1C,/,/,53*,/,/,/
Cc1ccc(-c2nnc(Sc3nc4ccccc4o3)c3ccccc23)cc1,1,38,-2,4.9*,-1,99
SMILES,PERK inhibitor,APP 5'UTR act,AHR act,NF-kB neuron act,MDM2 E3 inh,STAT1 act
CC(=O)N(C1=C(Cl)C(=O)c2ccccc2C1=O)C1CCCCC1,-1,/,13,/,-85,/
C/C(=N\NC(=O)c1nn(C)cc1Br)c1ccc(NC(=O)c2ccncc2)cc1,0,10,31,1.4,-13,131*
Cc1cccnc1NC(=O)Cn1nc(-c2ccccc2)oc1=S,0,170*,3,4.2*,7,117
Cc1cccc(N2C(=NC(=O)c3ccccc3)SC3CS(=O)(=O)CC32)c1 (stereo unspecified),/,/,-2,/,/,/
CSCCC(NC(=O)c1ccccc1Cl)C(=O)NNC(=O)c1ccccc1O (stereo unspecified),/,/,58*,/,/,/
Cc1cccc2sc(NNC(=O)c3ccc4c(c3)OCCO4)nc12,0,17,59*,1.5,/,106
O=S(=O)(Nc1cccc(-n2cnnn2)c1)c1ccccc1F,/,/,10,/,/,/
C=CCOc1c(Br)cc(/C=C(\C#N)C(N)=O)cc1OC,1,/,5,/,4,/
O=C(Nc1ccc(F)cc1F)N1CCC(c2nc3ccccc3o2)CC1,2,15,1,1.1,-18,104
O=C1NC(c2ccc3c(c2)OCO3)Nc2ccccc21 (stereo unspecified),2,12,145*,1.8,-4,114
CCCCn1nnnc1SCC(=O)c1ccc(C)c(C)c1,0,10,2,1.5,-7,113
O=C(/C=C/c1ccccc1Cl)Nc1cccc(O)c1,1,191*,-2,12*,-34,69
CCc1cccc(NC(=O)c2cnn(-c3ccccc3)c2C)c1,/,/,-6,/,/,/
COc1ccc(C(CNC(=O)C(C)Oc2ccc(Br)cc2)N2CCOCC2)cc1 (stereo unspecified),/,/,49*,/,/,/
O=C(Cn1nc(-c2ccccc2)ccc1=O)NCc1ccc2c(c1)OCO2,0,-9,68*,1.2,/,104
COc1ccc(OCc2cccc(C(=O)NN)c2)cc1,0,80,2,2.5,-55,43
O=C(Nc1cc(Cl)ccc1N1CCOCC1)c1ccncc1,/,/,1,/,/,/
Cc1ccccc1C(=O)Oc1ccccc1N1C(=O)C2CC=CCC2C1=O (stereo unspecified),0,12,75*,1.2,2,85
O=C(c1cccs1)N(C(=O)c1cccs1)c1ccc(Br)cn1,0,102,11,4*,-7,134*
CCOC(=O)C(=CNc1ccc2c(c1)nnn2-c1ccc(Cl)cc1)C(=O)OCC,1,11,-1,0.94,-2,102
CCN(CC)S(=O)(=O)c1ccc(C(=O)N(c2ccccc2)C2C=CS(=O)(=O)C2)cc1 (stereo unspecified),0,-7,-2,1.5,-3,98
CCCCOc1ccc(Br)cc1/C(C)=N/NC1=NCCN1,-1,-96,57*,1.6,-13,89
c1coc(-c2ccnc(-n3cccc3)n2)c1,0,28,3,1,-2,115
O=C(Nc1cccc(-c2nc3ccccc3s2)c1)c1cccs1,1,7,46,1.9,7,140*
O=C(/C(C=Nc1cccc(C(F)(F)F)c1)=C(/O)c1ccco1)C(F)(F)F,1,25,4,1.6,12,108
C=CCc1cccc2cc(C(=O)NNC(=O)CC#N)c(=O)oc12,0,/,0,/,-8,/
C/C(=N\Nc1cccc2cccnc12)c1ccccc1O,0,202*,50*,6.9*,-35,118
CCCn1c(N)c(N(CCOC)C(=O)c2cc3c(s2)CCCCC3)c(=O)[nH]c1=O,/,/,2,/,/,/
O=C(NCCN1CCOCC1)c1cccn2c(=O)c3c4c(sc3nc12)CCCC4,-1,/,54*,/,-4,/
COc1ccc(/C=N/NC(=O)CCc2n[nH]c(=O)[nH]c2=O)cc1O,1,21,0,0.98,/,107
